Key:
PC-3 = assay: Growth inhibition of human PC3 cells; type: functional, cell-based
MDA-MB-231 = assay: Growth inhibition of human MDA-MB-231 cells; type: functional, cell-based
ACHN = assay: Growth inhibition of human ACHN cells; type: functional
NUGC-3 = assay: Growth inhibition of human NUGC3 cells; type: functional
HCT-15 = assay: Growth inhibition of human HCT15 cells; type: functional
NCI-H23 = assay: Growth inhibition of human NCI-H23 cells; type: functional
[1] = Metabolic stability of the compound in ICR mouse liver microsome assessed as compound remaining at 1 uM; type: ADME; conditions: liver microsomes, read-out: Stability
Method in brief: (§1)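 Test compounds were incubated at 37 °C with ICR mouse liver microsomes, with NADPH, without NADPH, and in buffer alone. Read-out is % parent remaining. The screen used 1 mg protein/ml for 30 min. A separate run used female ICR microsomes at 0.5 mg protein/mL for 60 min with 1 µM compound.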

[2] = Metabolic stability of the compound in ICR mouse liver microsome assessed as compound remaining at 1 uM in presence of NADPH; type: ADME; conditions: liver microsomes, read-out: Stability; method in brief: as §1
[3] = Metabolic stability of the compound in ICR mouse liver microsome assessed as compound remaining at 1 uM in presence of buffer; type: ADME; conditions: liver microsomes, read-out: Stability; method in brief: as §1
[4] = Oral bioavailability in BALB/c mouse at 20 mg/kg; type: ADME, organism-based; conditions: in vivo
Method in brief: (§2)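 Balb/c mice were dosed intravenously or orally. Parameters come from noncompartmental analysis of mean plasma concentration–time profiles from three animals. Intravenous AUC was taken from 0 to infinity and oral AUC from 0 to 5 h. Oral bioavailability (F) is expressed as %.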

[5] = AUC (0 to 5 hrs) in BALB/c mouse at 20 mg/kg, po; type: ADME, organism-based; parameters: dose 20 mg/kg, route oral; conditions: plasma; method in brief: as §2
[6] = Tmax in BALB/c mouse at 20 mg/kg, po; type: ADME, organism-based; parameters: dose 20 mg/kg, route oral; conditions: in vivo; method in brief: as §2
[7] = Cmax in BALB/c mouse at 20 mg/kg, po; type: ADME, organism-based; parameters: dose 20 mg/kg, route oral; conditions: in vivo; method in brief: as §2
[8] = AUC (0 to infinity) in BALB/c mouse at 5 mg/kg, iv; type: ADME, organism-based; parameters: time infinity, dose 5 mg/kg, route intravenous; conditions: plasma; method in brief: as §2
Mus musculus [9] = assay: (§3) Volume of distribution at steady state in BALB/c mouse at 5 mg/kg, iv; type: ADME, organism-based; parameters: dose 5 mg/kg, route intravenous; conditions: in vivo; method in brief: as §2
Mus musculus [10] = assay: Clearance in BALB/c mouse at 10 mg/kg, iv; conditions: in vivo
Mus musculus [11] = assay: Half life in BALB/c mouse at 10 mg/kg, iv; conditions: in vivo
[12] = Apparent permeability across human Caco-2 cells; type: ADME, cell-based
[13] = Half life in BALB/c mouse at 20 mg/kg, po; type: ADME, organism-based; parameters: dose 20 mg/kg, route oral; conditions: in vivo; method in brief: as §2
[14] = Clearance in BALB/c mouse at 5 mg/kg, iv; type: ADME, organism-based; parameters: dose 5 mg/kg, route intravenous; conditions: in vivo; method in brief: as §2
[15] = Half life in BALB/c mouse at 5 mg/kg, iv; type: ADME, organism-based; parameters: dose 5 mg/kg, route intravenous; conditions: in vivo; method in brief: as §2
[16] = as §3; type: ADME, organism-based; parameters: dose 5 mg/kg, route intravenous; conditions: BALB/c, in vivo, read-out: Vdss; method in brief: as §2

GI50 (PC-3)	GI50 (MDA-MB-231)	GI50 (ACHN)	GI50 (HCT-15)	GI50 (NCI-H23)	remaining at 1 µM [1]	remaining at 1 µM [2]	SMILES	GI50 (NUGC-3)	further results
6.34 µM	2.84 µM	4.55 µM	4 µM	5.56 µM	–	–	Cc1ccc(CCN2CCC=C(CCC(=O)NO)C2=O)cc1	3.57 µM	–
7.25 µM	3.91 µM	8.71 µM	4.21 µM	6.5 µM	–	–	O=C(CCC1=CCCN(CCc2ccccc2Cl)C1=O)NO	5.93 µM	–
4.81 µM	3.54 µM	2.39 µM	3.19 µM	2.73 µM	–	–	O=C(CCC1=CCCN(CCCCc2ccc(Br)cc2)C1=O)NO	2.01 µM	–
0.39 µM	0.27 µM	0.38 µM	0.31 µM	0.43 µM	–	–	O=C(CCC1=CCCN(CCc2ccc3ccccc3c2)C1=O)NO	0.36 µM	–
7.07 µM	3.02 µM	4.47 µM	3.6 µM	6.09 µM	52.7%	45.3%	O=C(CCC1=CCCN(CCc2ccccc2F)C1=O)NO	3.78 µM	remaining at 1 µM [3]: 104%
4.82 µM	1.81 µM	–	1.7 µM	–	–	–	O=C(CCC1=CCCN(CCc2ccc(C(F)(F)F)cc2)C1=O)NO	–	–
–	–	–	–	–	86.8%	1.2%	CN(C)CCCN1c2ccccc2Sc2ccc(Cl)cc21 [CHLORPROMAZINE]	–	–
> 10 µM	8.17 µM	–	> 10 µM	–	–	–	N#Cc1ccc(CN2CCC=C(CCC(=O)NO)C2=O)cc1	–	–
3.41 µM	1.87 µM	–	0.87 µM	–	56.6%	29.6%	O=C(CCC1=CCCN(CCc2ccc(Br)cc2)C1=O)NO	–	remaining at 1 µM [3]: 104%
4.65 µM	3.58 µM	4.48 µM	6.22 µM	2.96 µM	40.3%	31.3%	O=C(CCC1=CCCN(Cc2cccc(Cl)c2)C1=O)NO	3.92 µM	remaining at 1 µM [3]: 103%
5.81 µM	3.12 µM	–	5.37 µM	–	55%	31.7%	O=C(CCC1=CCCN(Cc2ccc(Br)cc2F)C1=O)NO	–	bioavailability [4]: 14.1%; AUC(0-t) at 4 h [5]: 732 ng·h/mL; Tmax [6]: 15 min; Cmax [7]: 1390 ng/mL; AUC(0-inf) [8]: 2590 ng·h/mL; remaining at 1 µM [3]: 102%; Vdss (Mus musculus [9]): 0.8 L/kg; CL (Mus musculus [10]): 65 mL/min/kg; t1/2 (Mus musculus [11]): 372 min
–	–	–	–	–	–	–	COCCc1ccc(OCC(O)CNC(C)C)cc1 (stereo unspecified) [METOPROLOL]	–	Papp [12]: 29.6 ×10⁻⁶ cm/s
> 10 µM	> 10 µM	> 10 µM	> 10 µM	> 10 µM	–	–	O=C(CCC1=CCCN(CCc2ccc([N+](=O)[O-])cc2)C1=O)NO	> 10 µM	–
2.47 µM	1.9 µM	2.64 µM	2.35 µM	3.97 µM	–	–	O=C(CCC1=CCCN(CCc2cccc(C(F)(F)F)c2)C1=O)NO	1.7 µM	–
0.3 µM	0.56 µM	0.46 µM	0.53 µM	0.49 µM	–	–	O=C(CCC1=CCCN(CCCc2ccc3ccccc3c2Br)C1=O)NO	0.79 µM	–
8.48 µM	4.18 µM	–	> 10 µM	–	–	–	N#Cc1cccc(CN2CCC=C(CCC(=O)NO)C2=O)c1	–	–
–	–	–	–	–	–	–	CNC(=C[N+](=O)[O-])NCCSCc1ccc(CN(C)C)o1 [RANITIDINE]	–	Papp [12]: 1.5 ×10⁻⁶ cm/s
5.19 µM	2.84 µM	3 µM	2.94 µM	–	–	–	CC(C)(C)c1ccc(CN2CCC=C(CCC(=O)NO)C2=O)cc1	–	–
1.51 µM	0.92 µM	1.28 µM	1.66 µM	2.12 µM	–	–	O=C(CCC1=CCCN(CCc2ccc(Cl)cc2)C1=O)NO	1.06 µM	–
4.84 µM	3.03 µM	7.6 µM	3.96 µM	7.06 µM	–	–	COc1cccc(CCN2CCC=C(CCC(=O)NO)C2=O)c1	4.26 µM	–
4.15 µM	2.56 µM	2.46 µM	3.3 µM	2.88 µM	–	–	O=C(CCC1=CCCN(CCCCc2ccc(Cl)cc2)C1=O)NO	1.79 µM	–
0.5 µM	1.13 µM	2.27 µM	0.52 µM	0.99 µM	–	–	CC(C)(C)c1ccc(CCN2CCC=C(CCC(=O)NO)C2=O)cc1	1.1 µM	–
1.13 µM	> 10 µM	1.72 µM	1.66 µM	2 µM	8%	3.3%	CC(C)(C)c1ccc(CCCN2CCC=C(CCC(=O)NO)C2=O)cc1	2.81 µM	remaining at 1 µM [3]: 103%
> 10 µM	4.04 µM	–	4.41 µM	–	–	–	Cc1cccc(CCN2CCC=C(CCC(=O)NO)C2=O)c1	–	–
2.53 µM	3.05 µM	2.49 µM	2.94 µM	2.79 µM	5.7%	4%	Cc1ccc(CCCCN2CCC=C(CCC(=O)NO)C2=O)cc1	2.13 µM	remaining at 1 µM [3]: 99.3%
0.81 µM	0.87 µM	0.3 µM	1.25 µM	1.83 µM	–	–	O=C(CCC1=CCCN(CCc2cccc(Br)c2)C1=O)NO	0.82 µM	–
3.25 µM	2.03 µM	1.89 µM	5.4 µM	5.99 µM	8.5%	8.7%	O=C(CCC1=CCCN(CCCCc2ccccc2)C1=O)NO	3.19 µM	half-life [13]: 9 min; bioavailability [4]: 1%; AUC(0-t) at 4 h [5]: 64.4 ng·h/mL; Tmax [6]: 15 min; Cmax [7]: 197 ng/mL; clearance [14]: 49.8 mL/min/kg; half-life [15]: 77.4 min; AUC(0-inf) [8]: 1670 ng·h/mL; Papp [12]: 23.9 ×10⁻⁶ cm/s; remaining at 1 µM [3]: 97.3%; Vd [16]: 0.27 L/kg
> 10 µM	> 10 µM	9.53 µM	> 10 µM	> 10 µM	–	–	O=C(CCC1=CCCN(CCCCc2ccc(F)cc2)C1=O)NO	9.02 µM	–

SMILES	GI50 (PC-3)	GI50 (MDA-MB-231)	GI50 (ACHN)	GI50 (HCT-15)	GI50 (NCI-H23)	remaining at 1 µM [1]	remaining at 1 µM [2]	GI50 (NUGC-3)	further results
O=C1CC2(CCCC2)CC(=O)N1CCCCN1CCN(c2ncccn2)CC1 [BUSPIRONE]	–	–	–	–	–	96.6%	0.3%	–	remaining at 1 µM [3]: 106%
